The list is not random: actives were taken first. Their share in the collection is about 9.8%.
PMI activator = phosphomannose isomerase (human) activation | AID 1214 | activation factor at 20 µM | purified human PMI, coupled resazurin fluorescence, 20 min; hits give high values; 1 = vehicle control, 0 substrate-free wells | 0.005% of 190,000 active | P34949;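 active = activation factor of 2 or more at 20 µM, relative to plate controls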
Target sequence (P34949 whole entry, looked up): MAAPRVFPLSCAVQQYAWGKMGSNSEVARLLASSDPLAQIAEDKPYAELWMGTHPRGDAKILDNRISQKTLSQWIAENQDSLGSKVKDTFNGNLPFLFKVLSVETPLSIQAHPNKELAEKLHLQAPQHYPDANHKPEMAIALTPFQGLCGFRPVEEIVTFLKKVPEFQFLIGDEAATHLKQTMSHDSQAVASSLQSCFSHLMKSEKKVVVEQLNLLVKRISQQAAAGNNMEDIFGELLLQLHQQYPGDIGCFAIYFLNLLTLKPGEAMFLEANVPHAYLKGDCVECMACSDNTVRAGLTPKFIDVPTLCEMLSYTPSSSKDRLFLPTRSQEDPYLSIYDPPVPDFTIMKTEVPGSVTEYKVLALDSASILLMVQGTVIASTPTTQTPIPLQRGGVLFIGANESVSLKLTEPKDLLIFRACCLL
Lmaj promast = inhibitors of Leishmania major promastigote growth; Leishmania major promastigotes, resazurin fluorescence viability; inhibition, % at 10 µM; 9% of 200,000 active; in the data active = inhibition above about 50%;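 note: promastigotes grown with compound for 44 hours at 28 °C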
m-calpain inh = blocks pig calpain II enzyme activity. purified calpain II, fluorogenic peptide substrate, 30 min. inhibition, % at 16 µM. 0.37% of 220,000 active. AID 1236;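 active = inhibition above about 50%, limit read from the data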
WT yeast gro inh = growth inhibition of WT yeast, mitochondrial fusion screen. mitochondrial fusion phenotypic screen, WT strain. inhibition, % at 10 µM. AID 1362. 2.1% of 190,000 active; in the data active = inhibition above about 58%; tested in S. cerevisiae
Rad51 HR inh = blocks human Rad51 in homologous recombination | Q06609 | hRad51 DNA strand exchange, fluorescence dequenching | inhibition, % at 10 µM | 0.085% of 200,000 active | AID 1385;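 active = inhibition above 40% at the single screening dose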;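 note: 0% = DMSO control wells and 100% = blanks with heterologous ssDNA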
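Read-out basis: percent inhibition relative to plate controls and blanks / Assay system: human Rad51 nucleoprotein filaments preassembled on unlabelled ssDNA / Timing: filaments 15 min 37 °C, then compound 30 min / Control set: per-plate controls and blanks / Technique: fluorescence dequenching at 485/520 nm / Compound: 10 µM final, single point / Also added: Fluorescein- and BHQ1-tagged 47-mer duplex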
PMI act hi M6P = activators of human phosphomannose isomerase at near-saturating mannose 6-phosphate; P34949; AID 1216; coupled PMI enzyme assay, resazurin fluorescence, 20 min; hits give high values; 1 = untreated enzyme, 0 = substrate-free blank; 0.34% of 190,000 active; activation factor at 20 µM;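 active = activation factor of 2 or more at 20 µM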
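Test system: Human PMI in coupled enzyme assay | Input: 15 ng/mL PMI | Medium: HEPES-buffered pH 7.4 with magnesium and detergent | Compound: One concentration, 20 µM, in 1% DMSO | Incubation: Enzyme reaction with compound 20 min at room temperature | Detection: Diaphorase-driven resazurin-to-resorufin fluorescence, excitation 544, emission 590 nm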
* = called active by the depositor; · = not tested or not shown.

SMILES	PMI activator	Lmaj promast	m-calpain inh	WT yeast gro inh	Rad51 HR inh	PMI act hi M6P
CC1CN(C2=NC(=O)/C(=C/c3ccncc3)S2)CC(C)O1 (stereo not drawn)	·	·	-114	·	·	·
COc1cc(C(=O)NC2CCCNC2)cc(OC)c1OC (stereo not drawn)	0.9	·	8	-1	-6	0.9
CCC(=O)Nc1ccc(C(=O)CSc2nnc(-c3ccc(NS(=O)(=O)CC)cc3)o2)cc1OC	·	·	18	·	-1	·
COc1ccc(Nc2cc(C)nc3ccccc23)cc1	0.8	86*	13	-8	1	0.8
COc1ccc(CN(CC2CCC(C(=O)O)CC2)C(=S)Nc2cc(Cl)ccc2OC)cc1 (stereo not drawn)	1.1	-1	21	-10	·	1
c1ccc(-c2oc3ncnc(NCCN4CCOCC4)c3c2-c2ccccc2)cc1	1	98*	-128	10	-12	1.2
CC(C)(CC(=O)O)CC(=O)NCc1c(Cl)cccc1Oc1ccccc1	·	·	8	·	2	·
CC(Sc1nnc(C(F)(F)F)n1C)C(=O)Nc1ccc(S(N)(=O)=O)cc1 (stereo not drawn)	·	·	4	·	3	·
Cc1ccc(CN=C(Nc2ccccc2)NC2CCCCC2)cc1	0.9	60*	-2	-7	-6	1
Cc1ccc(S(=O)(=O)N(CC(=O)N2CCN(c3ccccc3F)CC2)C2CCCCC2)cc1	1	97*	5	24	-6	1
Cc1ccc(S(=O)(=O)N(C(=O)c2ccncc2)c2ccc(OC(=O)c3ccncc3)c3ccccc23)cc1	0.8	98*	10	-3	-4	0.6
O=C(CCc1nnc(C2CCCCC2)o1)N1CCC(Oc2cccnc2)CC1	·	-2	20	-1	1	·
O=C(Nc1ccc(Cl)cn1)C1CCCN1S(=O)(=O)c1ccc(Cl)cc1 (stereo not drawn)	0.9	53*	13	9	9	0.9
O=C(NCCc1c[nH]c2ccccc12)C(=O)NCC(c1cccnc1)N1CCN(c2ccccc2)CC1 (stereo not drawn)	0.8	100*	-12	-6	-1	0.8
Cc1nnc(-c2ccccc2)c(=O)n1/N=C/c1c(O)ccc2ccccc12	1	98*	-8	20	-6	0.8
Cc1ccccc1NC(=O)NCCc1nc2ccccc2[nH]1	1	-3	-3	-9	1	1
CCn1c(C)nc2cc(C(=O)N/N=C/c3ccc(OC)cc3)ccc21	1	-2	-19	-6	11	1
O=C(Nc1nnc(C2CC2)o1)c1ccc(S(=O)(=O)N2CCc3ccccc3C2)cc1	0.7	0	-21	64*	·	1.1
CN(Cc1cc(=O)n2ccsc2n1)c1ccccc1	1.1	3	1	-6	-10	1.2
Cc1ccc(C)c(N2CCN(C(=O)CN3C(=S)NC(C)(C)CC3C)CC2)c1 (stereo not drawn)	1	11	21	9	7	0.8
O=[N+]([O-])c1cccc(-n2cccc2/C=N/Nc2nc(N3CCCCC3)nc(N3CCCCC3)n2)c1	1.3	36	-60	7	13	1
O=C(N1CCN(c2ccccn2)CC1)N1c2ccccc2Sc2ccccc21	0.8	19	48	72*	·	0.8
Clc1ccccc1OCCCCN1CCCC1	1	96*	-2	-2	-6	1.1
CC1(C)CC(N=Cc2c(O)n(Cc3ccc4c(c3)OCO4)c(=O)c3ccccc23)CC(C)(C)N1	0.9	101*	-17	-18	2	0.9
CC(=O)N1N=C(c2ccc(C)cc2)OC1c1ccc(C(C)C)cc1 (stereo not drawn)	0.8	-9	-4	69*	-12	0.8
SMILES	PMI activator	Lmaj promast	m-calpain inh	WT yeast gro inh	Rad51 HR inh	PMI act hi M6P
COc1cc(C(=O)Nc2c(C)cc(C)cc2C)c(Br)c(OC)c1OC	1	4	-11	8	15	1
Cc1ccc(SCCC(=O)Nc2ccc(Br)c(C)c2)cc1	0.8	0	35	42	-4	0.9
CCCC[C@@H]1C[C@H]1[C@@H](NC(=O)c1cccs1)c1ccc(Cl)cc1	1	41	-4	70*	7	1
CCN1CCN(C(c2ccccc2F)c2nnnn2Cc2ccc3c(c2)OCO3)CC1 (stereo not drawn)	1	4	3	26	-7	0.9
CC(NC(=O)CCl)c1ccccc1Br (stereo not drawn)	·	·	23	·	4	·
Oc1oc(C=Nc2ccc(F)cc2F)c2ccccc12	1.8	-3	29	11	-10	2.3*
O=S(=O)(NC1CCCCC1Nc1ccc(Cl)cc1)c1ccccc1 (stereo not drawn)	0.9	91*	27	28	3	0.9
COc1ccc(/C(C)=N/NC(=O)c2ccccc2N)cc1	1	-6	-14	-15	-8	1
COc1ccc(-c2[nH]c(-c3ccc(SC)cc3)nc2SCC(=O)Nc2nccs2)cc1	0.9	96*	-24	19	3	1
CC(C)Oc1cccc(C(=O)C2CCCN(S(C)(=O)=O)C2)c1 (stereo not drawn)	1.3	-3	-15	-18	2	1.2
O=S(=O)(c1ccccc1)N1CCN=C1SCc1ccc(Cl)cc1	0.8	100*	1	46	4	0.5
Cc1cc(C)nc(N/N=C/c2ccccc2OCc2ccc([N+](=O)[O-])cc2)n1	1.2	7	1	15	-11	1.2
Cc1cccc(COCC(CC(C)C)N2CCN(C(=O)c3ccc(C(F)(F)F)cc3)CCC2=O)c1 (stereo not drawn)	1.1	9	24	44	-6	1.1
Cc1onc(-c2ccccc2)c1C(=O)OCC(=O)NCc1ccc(F)cc1	1.1	-4	24	12	-4	1.1
CCOC(=O)CSc1nnc(CNc2cccc(Cl)c2)n1-c1ccccc1	0.9	-3	-5	-4	1	1
C=C(C)CNC(=S)Nc1cccc(N)n1	0.7	5	18	20	-19	0.6
COc1cc(CCC(=O)Nc2ccc(C)c(S(=O)(=O)N(C)C)c2)cc(OC)c1OC	1	45	0	-19	-1	1.1
CCOc1ccccc1OCCN1CCC(Cc2ccccc2)CC1	1	99*	1	9	-3	1.1
O=C(NCCCN1CCOCC1)c1ccccc1-c1ccccc1	0.8	3	-9	74*	0	0.9
CC(C)(C)NC(=O)NC(=O)CN1CCN(c2ccc(O)cc2)CC1	0.6	24	74*	-37	-1	0.4
C/C(=N\NC(=O)Cn1cc([N+](=O)[O-])cn1)c1ccc(O)cc1	·	·	-20	·	-1	·
Cn1c(N)c(S(=O)(=O)N2CCN(Cc3ccccc3)CC2)c(=O)n(C)c1=O	1	-2	2	16	-4	1
O=C1CCN(N=Nc2cccc(Cl)c2)N1	1.8	-3	5	-22	6	2.2*
Cc1nc(S(=O)(=O)N(C)c2ccccc2)c(C#N)c(C)c1Cl	1.1	72*	-5	0	-1	1.3
C=CCc1cc(Cl)ccc1OCCOCCNCCOC	1.1	99*	-5	-2	-5	1.1
O=C(N/N=C\c1ccc(-c2ccccc2[N+](=O)[O-])o1)C1COc2cc3ccccc3cc2O1 (stereo not drawn)	0.3	96*	-114	5	-25	0.3
Cc1ccc(CN2CCN(Cc3ccc4c(c3)OCCO4)CC2CCO)cc1 (stereo not drawn)	0.9	48	14	9	·	0.9
O=C(Nc1ccc(Cl)cc1)OCCn1nnnc1C(c1ccccc1Cl)N1CCOCC1 (stereo not drawn)	0.9	90*	-11	-27	-4	1
O=C(N/N=C/c1cc(Cl)ccc1O)c1ccc(Br)cc1	1.2	99*	-5	9	-16	1.2

High-throughput results deposited in PubChem by several laboratories.
